Measurements from different studies.
Lines come from different studies, so protocols differ.
Cell line: HeLa

CCOCCOCCOCCNC(=S)NCCCC[C@H](NS(C)(=O)=O)C(=O)N[C@@H](C)C(=O)N[C@@H](CCCNC(=N)N)C(N)=O — EC50 (cell growth or viability; MTT; 72 h): > 100 µM
COc1cccc2c1C(=O)c1c(O)c3c(c(O)c1C2=O)C[C@@](O)(C(=O)CO)C[C@@H]3O[C@H]1C[C@H](N)[C@H](O)[C@H](C)O1 — IC50 (cell growth or viability; MTT; 24 h): 1.2 µM
COc1cc(OC)c(C(=O)/C=C/c2ccc(Br)cn2)c(OC)c1 — inhibition (colony formation; 4 µM; 7 days): ~100%
COc1cc(C)c(-c2c(C)cc(OC)c3c(=O)cc(-c4ccc(N(C)C)cc4)oc23)c2oc(-c3ccc(N(C)C)cc3)cc(=O)c12 — IC50 (cell growth or viability; MTT; 48 h): 1.4 µM
CCCCCCCCCCCCNC(=S)NCCCC[C@H](NC(=O)OCc1ccccc1)C(=O)N[C@@H](C)C(=O)N[C@@H](CCCNC(=N)N)C(N)=O — EC50 (cell growth or viability; MTT; 72 h): 41.4 to 53.1 µM
Cc1ccc(NC(=O)c2ccc(CN3CCN(C)CC3)cc2)cc1Nc1nccc(-c2cccnc2)n1 — inhibition (cell growth or viability; MTT; 20 µM; 48 h): 21%
C[C@@H](NC(=O)[C@H](CCCCNC(=O)C(F)(F)F)NS(C)(=O)=O)C(=O)N[C@@H](CCCNC(=N)N)C(N)=O — EC50 (cell growth or viability; MTT; 72 h): 52.1 to 75.8 µM
COc1cc(C)c(-c2c(C)cc(OC)c3c(=O)cc(-c4ccc(Br)cc4)oc23)c2oc(-c3ccc(Br)cc3)cc(=O)c12 — IC50 (cell growth or viability; MTT; 48 h): 35.8 µM
COc1cc(F)ccc1-c1cc(Nc2cc(CS(C)(=N)=O)ccn2)ncc1F (stereo not drawn) — GI50 (cell growth or viability; 24 h): 0.045 µM
